Test results taken from ChEMBL document CHEMBL4689842, “EUbOPEN Chemogenomics Library wave 1” (2021).

Test system: HEK-293T
Assay: Multiplex assay against HEK293T;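 as to Population Tubulin-Different-Phenotype (%): share of the cells with healthy nuclei that show this phenotype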
Assay type: toxicity, cell-based
Details: human
Outline: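 Imaging took place on a CQ1 microscope at 37°C and 5% CO2 once compound had been added to live cells stained at seeding with Hoechst33342, BioTracker Green Microtubule Cytoskeleton Dye, MitoTracker Red and Annexin V Alexa Fluor 680. CellPathfinder machine-learning gating classed cells as Hoechst high-intensity objects or normal cells, classed normal cells as having healthy, pyknosed or fragmented nuclei, and classed pyknosed cells as mitotic or apoptotic. Tubulin, mitochondrial-mass and membrane-permeability phenotypes are per cents of the healthy-nucleus cells.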

[1] = 12 h, 1 µM, compound concentration 1 uM, replicate 1
[2] = 12 h, 1 µM, compound concentration 1 uM, replicate 2
[3] = 12 h, 10 µM, compound concentration 10 uM, replicate 1
[4] = 12 h, 10 µM, compound concentration 10 uM, replicate 2
[5] = 24 h, 1 µM, compound concentration 1 uM, replicate 1
[6] = 24 h, 1 µM, compound concentration 1 uM, replicate 2
[7] = 24 h, 10 µM, compound concentration 10 uM, replicate 1
[8] = 24 h, 10 µM, compound concentration 10 uM, replicate 2

Compound: Cc1cn(-c2cc(NC(=O)c3ccc4c(c3)CN(c3cncnc3)C[C@@H]4C)cc(C(F)(F)F)c2)cn1
- Population Apoptotic (%) [1]: 15%
- Population Fragmented Nuclei (%) [1]: 25%
- Population Healthy Nuclei (%) [1]: 52%
- Population Hoechst High Intensity Objects (%) [1]: 20%
- Population Membrane Permeable-Phenotype (%) [1]: 5%
- Population Mitochondria Different-Phenotype (%) [1]: 6%
- Population Mitotic Cells (%) [1]: 84%
- Population Normal (%) [1]: 79%
- Population Pyknosed Nuclei (%) [1]: 22%
- Population Tubulin-Different-Phenotype (%) [1]: 4%
- Total Cell Count [1]: 536
- Population Apoptotic (%) [2]: 8%
- Population Fragmented Nuclei (%) [2]: 6%
- Population Healthy Nuclei (%) [2]: 87%
- Population Hoechst High Intensity Objects (%) [2]: 3%
- Population Membrane Permeable-Phenotype (%) [2]: 2%
- Population Mitochondria Different-Phenotype (%) [2]: 8%
- Population Mitotic Cells (%) [2]: 91%
- Population Normal (%) [2]: 96%
- Population Pyknosed Nuclei (%) [2]: 5%
- Total Cell Count [2]: 1397
- Population Apoptotic (%) [3]: 17%
- Population Fragmented Nuclei (%) [3]: 17%
- Population Healthy Nuclei (%) [3]: 62%
- Population Hoechst High Intensity Objects (%) [3]: 13%
- Population Membrane Permeable-Phenotype (%) [3]: 12%
- Population Mitochondria Different-Phenotype (%) [3]: 6%
- Population Mitotic Cells (%) [3]: 82%
- Population Normal (%) [3]: 86%
- Population Pyknosed Nuclei (%) [3]: 20%
- Population Tubulin-Different-Phenotype (%) [3]: 37%
- Total Cell Count [3]: 653
- Population Apoptotic (%) [4]: 16%
- Population Fragmented Nuclei (%) [4]: 5%
- Population Healthy Nuclei (%) [4]: 88%
- Population Hoechst High Intensity Objects (%) [4]: 4%
- Population Membrane Permeable-Phenotype (%) [4]: 5%
- Population Mitochondria Different-Phenotype (%) [4]: 24%
- Population Mitotic Cells (%) [4]: 83%
- Population Normal (%) [4]: 95%
- Population Pyknosed Nuclei (%) [4]: 5%
- Population Tubulin-Different-Phenotype (%) [4]: 40%
- Total Cell Count [4]: 1483
- Population Apoptotic (%) [5]: 23%
- Population Fragmented Nuclei (%) [5]: 16%
- Population Healthy Nuclei (%) [5]: 72%
- Population Hoechst High Intensity Objects (%) [5]: 15%
- Population Membrane Permeable-Phenotype (%) [5]: 9%
- Population Mitochondria Different-Phenotype (%) [5]: 3%
- Population Mitotic Cells (%) [5]: 76%
- Population Normal (%) [5]: 84%
- Population Pyknosed Nuclei (%) [5]: 11%
- Population Tubulin-Different-Phenotype (%) [5]: 3%
- Total Cell Count [5]: 545
- Population Apoptotic (%) [6]: 6%
- Population Fragmented Nuclei (%) [6]: 15%
- Population Healthy Nuclei (%) [6]: 81%
- Population Hoechst High Intensity Objects (%) [6]: 2%
- Population Membrane Permeable-Phenotype (%) [6]: 5%
- Population Mitochondria Different-Phenotype (%) [6]: 2%
- Population Mitotic Cells (%) [6]: 93%
- Population Normal (%) [6]: 97%
- Population Pyknosed Nuclei (%) [6]: 2%
- Population Tubulin-Different-Phenotype (%) [6]: 5%
- Total Cell Count [6]: 2221
- Population Apoptotic (%) [7]: 15%
- Population Fragmented Nuclei (%) [7]: 16%
- Population Healthy Nuclei (%) [7]: 73%
- Population Hoechst High Intensity Objects (%) [7]: 12%
- Population Membrane Permeable-Phenotype (%) [7]: 29%
- Population Mitochondria Different-Phenotype (%) [7]: 6%
- Population Mitotic Cells (%) [7]: 84%
- Population Normal (%) [7]: 87%
- Population Pyknosed Nuclei (%) [7]: 10%
- Population Tubulin-Different-Phenotype (%) [7]: 54%
- Total Cell Count [7]: 740
- Population Apoptotic (%) [8]: 8%
- Population Fragmented Nuclei (%) [8]: 12%
- Population Healthy Nuclei (%) [8]: 84%
- Population Hoechst High Intensity Objects (%) [8]: 3%
- Population Membrane Permeable-Phenotype (%) [8]: 14%
- Population Mitochondria Different-Phenotype (%) [8]: 7%
- Population Mitotic Cells (%) [8]: 91%
- Population Normal (%) [8]: 96%
- Population Pyknosed Nuclei (%) [8]: 3%
- Population Tubulin-Different-Phenotype (%) [8]: 55%
- Total Cell Count [8]: 2031
